Screening data (PubChem)
HCV core dimer: inhibitors of HCV core protein dimerization, primary screen, biochemical, TR-FRET, high-throughput. TR-FRET GST/Flag-core106 dimerization, 1536-well. inhibition, % at 5 µM. 0.33% of 300,000 active. AID 1899, 2009;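 active means inhibition above the mean of all tested compounds plus 3 SD, set per screening campaign, cut at about 45% in these data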
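Material: Tagged HCV core106 pair (GST and Flag) | Amount: GST-core106 13.5 nM, Flag-core106 17 nM | Medium: KF-containing HEPES buffer, pH 7.45, DTT, CHAPS, BSA | Reagent: Eu donor and XL665 acceptor anti-tag antibodies | Schedule: 4 h at 22.5 °C | Technique: Time-resolved FRET, ex 340 nm, em 617 and 671 nm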
PP5 inh: PP5 phosphatase inhibitors, primary screen, biochemical, fluorescence | 0.18% of 320,000 active | purified PP5c, OMFP substrate fluorescence | inhibition, % at 6.7 µM;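 active means inhibition above the campaign's mean inhibition across all tested compounds plus 3 SD, cut at about 9.5% in these data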
Target sequence (P53041 whole entry, looked up): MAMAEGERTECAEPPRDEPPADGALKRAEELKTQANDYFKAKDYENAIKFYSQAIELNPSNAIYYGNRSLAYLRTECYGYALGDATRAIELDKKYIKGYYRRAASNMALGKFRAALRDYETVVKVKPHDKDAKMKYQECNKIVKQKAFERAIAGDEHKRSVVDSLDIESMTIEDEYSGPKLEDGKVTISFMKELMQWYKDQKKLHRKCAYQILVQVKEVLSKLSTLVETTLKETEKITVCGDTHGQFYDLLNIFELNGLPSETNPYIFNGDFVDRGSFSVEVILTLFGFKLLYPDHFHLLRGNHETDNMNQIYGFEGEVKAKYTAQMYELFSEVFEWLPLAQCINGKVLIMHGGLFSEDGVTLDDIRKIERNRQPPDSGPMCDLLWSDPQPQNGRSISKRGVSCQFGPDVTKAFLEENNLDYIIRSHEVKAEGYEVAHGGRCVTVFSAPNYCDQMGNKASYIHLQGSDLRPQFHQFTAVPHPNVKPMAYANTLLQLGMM
PP1 inh: PP1-alpha phosphatase inhibitors, primary screen, counter-screen for PP5 inhibitor project, biochemical, fluorescence, OMFP substrate, single point; Serine/threonine-protein phosphatase PP1-alpha catalytic subunit (Homo sapiens), P62136; purified PP1alpha; inhibition, % at 6.7 µM; 0.9% of 320,000 active; AID 2235, 2010;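 active means inhibition above the mean inhibition of all tested compounds plus 3 SD, computed separately for each screening campaign, cut at about 15% in these data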
ZTA DNA inh: counter-screen for EBNA-1 inhibitors: inhibitors of Epstein-Barr virus ZTA; ZTA-DNA binding, fluorescence polarization; AID 2234; 0.15% of 320,000 active; P03206; inhibition, % at 11 µM; in the data active means inhibition above about 33%
EBNA-1 inhibitor: EBNA-1 DNA-binding inhibitors, primary screen, biochemical, fluorescence polarization; 0.34% of 300,000 active; inhibition, % at 14.8 µM; in the data active means inhibition above about 28%
Each line names hits and unclear results; the compound was inactive in the other large screens. Sampled rows, rich in hits. Any-hit rate of the full collection: about 1.7%.

Cc1ccc(NC(=O)CCCN2C(=O)/C(=C/C=C/c3ccccc3)SC2=S)cc1	HCV core dimer 56.9
CCOc1c(Br)cc(CNC2CCCCCCC2)cc1OC	none
O=C(NC(NC(=S)Nc1ccc(Cl)cc1Cl)C(Cl)(Cl)Cl)c1cccc([N+](=O)[O-])c1 (stereo not given)	PP1 inh 15
COc1ccccc1N1CCN(C2CCCCC2NS(=O)(=O)c2ccccc2)CC1 (stereo not given)	none
Cc1nn(CC2CC2)c(=O)n1-c1ccc(Oc2ccccc2)cc1	none
Cc1ccc(/C(N)=N/OC(=O)c2cccc(F)c2)cc1	none
CCN(CC)c1ccc2nc3ccccc3[n+](CC)c2c1	ZTA DNA inh active, EBNA-1 inhibitor 174
O=c1[nH]c(C2CCN(S(=O)(=O)c3ccccc3C(F)(F)F)CC2)nc2c1nnn2Cc1cccc(F)c1	PP1 inh 15.6
O=C(CSc1nnc(COc2ccc(F)cc2)o1)N1c2ccccc2CCc2ccccc21	none
COc1ccc(S(=O)(=O)N2CCN(c3cccc(C)c3C)CC2)cc1	none
COc1ccc(-c2nc(SCc3ccccc3)n(S(C)(=O)=O)n2)cc1	PP5 inh 11
Cc1cccc(N(C)S(=O)(=O)c2ccc3c(c2)C(C)(C)C(=O)N3C)c1	HCV core dimer 54.1
Cc1cccc(N2CCN(S(=O)(=O)c3ccc4[nH]c(=O)ccc4c3)CC2)c1C	PP1 inh 16.2
CCCCn1c(SCC(=O)Nc2cc(C)on2)nc2ccccc2c1=O	HCV core dimer 73
COCC1CCCN(Cc2cn(-c3ccccc3)nc2-c2ccc3c(c2)OCO3)C1 (stereo not given)	none
C=CCNC(=S)N(CC=C)C1CCS(=O)(=O)C1 (stereo not given)	none
O=[N+]([O-])c1ccc(N2CCN(c3ccccn3)CC2)c(Cl)c1	none
CCCCNC(=O)/C(C#N)=C/c1ccc(-c2ccc(S(=O)(=O)N3CCOCC3)cc2)o1	ZTA DNA inh 44
CC(C)c1cc(C(C)C)c(S(=O)(=O)N2c3ccccc3[C@@]3(Br)C[C@H]4C(=O)N[C@@H](Cc5ccccc5)C(=O)N4[C@@H]23)c(C(C)C)c1	HCV core dimer 46, PP1 inh 16
O=C(/C=C\c1ccc2c(c1)OCO2)Nc1c2c(nn1-c1ccc(Cl)cc1)CSC2	HCV core dimer 47
Cc1ccc(C2C(C#N)=C(N)SC(N)=C2C#N)o1	HCV core dimer 46
NC1CCN(c2c(F)cc3c(=O)c(C(=O)O)cn(C4CC4)c3c2Cl)C1 (stereo not given)	none
Cc1ccc(N2CC(C(=O)N3CCC(C(=O)Nc4nnc(C(C)(C)C)s4)CC3)CC2=O)cc1 (stereo not given)	none
CC(=O)Nc1cccc(C(=O)N/N=C/c2c[nH]c3ccccc23)c1	none
COc1ccc(-c2csc(NC(=O)c3nc(-c4ccccc4)oc3C)n2)cc1	none
c1ccc(OCc2nnc3sc(C4COc5ccccc5O4)nn23)cc1 (stereo not given)	HCV core dimer 51
CCN1C(=O)N(C)[C@@H](c2ccccc2)C(C(=O)OC)=C1C	none
O=C(COc1ccccc1)Nc1nnc(-c2ccc(Cl)cc2)o1	PP1 inh 17
CC(C)N(Cc1ccccc1)C(=O)COC(=O)C1CCN(S(=O)(=O)c2ccc3c(c2)OCCO3)CC1	PP1 inh 16
CCc1ccc(-c2cc(C)no2)cc1S(=O)(=O)N1CCN(c2ccc(C(C)=O)cc2)CC1	PP1 inh 15
COC(=O)CCC(=O)OC1(C)C(=O)C=C2C=C(c3ccsc3)OC=C2C1=O (stereo not given)	none
CNc1ccc(C2(O)C(=O)c3ccccc3C2=O)cc1	none
Cc1cc(Br)ccc1OCC(=O)NNC(=O)c1cnccn1	none
S=C(NCCc1ccccc1)Nc1cccc2cnccc12	none
Cc1cccc(NC(=S)N2CCC(NC(=O)c3ccco3)CC2)c1	none
O=C(CSc1nnc(CNC(=O)c2cccs2)o1)Nc1cccc(Cl)c1	none
Cc1cc(/C=N/n2cnnc2)c(C)n1-c1ccc(Cl)cc1	none
CCCCCC(=O)Nc1ccc(N2CCOCC2)c(S(=O)(=O)Nc2ccc(OC)cc2)c1	none
CCCCC(=O)NC(c1ccccc1OC)c1ccc2cccnc2c1O (stereo not given)	PP1 inh 15
COc1ccc(S(=O)(=O)N2Cc3ccccc3CC2C(=O)Nc2ccc3c(c2)OCO3)cc1 (stereo not given)	none
CCc1ccc(C2C(C#N)=C(N)SC(N)=C2C#N)s1	HCV core dimer 53
